Laboratory results: ChEMBL document CHEMBL4373725, “Structure Kinetics Relationships and Molecular Dynamics Show Crucial Role for Heterocycle Leaving Group in Irreversible Diacylglycerol Lipase Inhibitors” (J Med Chem, 2019)

Assays:
[1] = target: T1, Diacylglycerol lipase-alpha (Mus musculus, UniProt Q6WQJ1); test: Inhibition of mouse DAGL-alpha expressed in HEK293T cell membranes pre-incubated for 20 mins before PNP-butyrate substrate addition and measured after 30 mins by surrogate substrate assay; format: cell-based
T1 sequence (Q6WQJ1 whole entry): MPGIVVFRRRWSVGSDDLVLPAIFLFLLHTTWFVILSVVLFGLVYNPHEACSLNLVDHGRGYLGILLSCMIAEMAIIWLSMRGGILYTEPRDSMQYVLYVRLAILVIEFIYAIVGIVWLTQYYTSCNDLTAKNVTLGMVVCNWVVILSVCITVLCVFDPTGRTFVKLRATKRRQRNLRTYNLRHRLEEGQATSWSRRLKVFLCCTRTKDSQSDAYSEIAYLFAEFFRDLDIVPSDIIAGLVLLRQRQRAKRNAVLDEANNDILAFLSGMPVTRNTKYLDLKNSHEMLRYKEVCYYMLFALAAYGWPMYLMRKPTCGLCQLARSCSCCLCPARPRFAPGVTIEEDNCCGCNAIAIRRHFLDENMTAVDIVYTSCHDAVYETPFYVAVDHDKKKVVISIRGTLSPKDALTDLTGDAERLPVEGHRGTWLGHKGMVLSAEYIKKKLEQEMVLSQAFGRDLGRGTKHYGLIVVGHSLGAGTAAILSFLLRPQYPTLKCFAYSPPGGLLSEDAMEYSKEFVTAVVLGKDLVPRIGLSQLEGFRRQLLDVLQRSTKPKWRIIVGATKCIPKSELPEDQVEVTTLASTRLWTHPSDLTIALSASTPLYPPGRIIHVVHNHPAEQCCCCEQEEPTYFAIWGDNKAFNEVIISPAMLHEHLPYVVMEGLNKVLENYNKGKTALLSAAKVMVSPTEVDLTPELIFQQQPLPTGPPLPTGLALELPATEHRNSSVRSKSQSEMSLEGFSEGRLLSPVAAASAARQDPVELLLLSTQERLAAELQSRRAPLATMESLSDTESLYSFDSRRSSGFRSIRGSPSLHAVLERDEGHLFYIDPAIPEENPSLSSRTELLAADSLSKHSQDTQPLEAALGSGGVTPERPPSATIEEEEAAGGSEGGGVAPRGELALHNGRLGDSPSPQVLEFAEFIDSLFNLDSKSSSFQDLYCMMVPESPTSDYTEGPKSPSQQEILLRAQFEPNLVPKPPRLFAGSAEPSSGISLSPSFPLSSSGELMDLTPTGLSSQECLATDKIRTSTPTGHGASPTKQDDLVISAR
Method in brief: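 mDAGL-α membrane fraction from transiently transfected HEK293T cells, at 0.05 μg/μL final, in 50 mM Hepes pH 7.2. Inhibitor in DMSO was preincubated 20 min, then PNP-butyrate was added (0.3 mM final; 5% DMSO final). After 30 min at 20 °C, OD was read at 420 nm. Background from 10 μM THL was subtracted and values normalized to DMSO control. Plates were kept if Z′ > 0.6. N = 2, n = 2.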

[2] = target: T2, Diacylglycerol lipase-alpha (Mus musculus) (UniProt Q6WQJ1); test: Inhibition of mouse DAGL-alpha expressed in HEK293T cell membranes assessed as inactivation constant pre-incubated for 20 mins before PNP-butyrate substrate addition and measured after 30 mins by surrogate substrate assay; format: cell-based
T2 sequence (whole entry): T1 sequence (Q6WQJ1 whole entry)

[3] = Dissociation constant, pKa of the compound; format: physicochemical
[4] = target: T1, Diacylglycerol lipase-alpha; test: Inhibition of mouse DAGL-alpha expressed in HEK293T cell membranes assessed as inhibition constant without pre-incubation, measured continuously from t=0 with 600 uM PNP-butyrate by surrogate substrate assay
[5] = target: T2, Diacylglycerol lipase-alpha (Mus musculus); test: Inhibition of mouse DAGL-alpha expressed in HEK293T cell membranes assessed as inactivation constant measured continuously from t=0 without pre-incubation by kinetic PNP-butyrate substrate assay

| SMILES | IC50 ([1]; read-out: IC50) | Kinact [2] | pKa [3] | Ki [4] | IC50 ([1]; read-out: pIC50 (converted)) | Kinact [5] |
| --- | --- | --- | --- | --- | --- | --- |
| O=C(N1CCCC[C@@H]1Cc1ccccc1)n1ccc(C(O)(c2ccc(F)cc2)c2ccc(F)cc2)n1 | 210 nM | 0.08 min⁻¹ | 14.2 | 10800 nM |  |  |
| O=C(N1CCCC[C@@H]1Cc1ccccc1)n1cnc(C(O)(c2ccc(F)cc2)c2ccc(F)cc2)c1 |  |  | 14.4 |  | > 31600 nM |  |
| O=C(N1CCCCC1Cc1ccccc1)n1cc(-c2ccc(-c3ccccc3)cc2)nn1 (stereo unspecified) |  | 0.08 min⁻¹ |  | 0.35 nM | < 1 nM |  |
| O=C(N1CCCC[C@@H]1Cc1ccccc1)n1cc(C(O)(c2ccc(F)cc2)c2ccc(F)cc2)nn1 |  | 0.32 min⁻¹ | 9.3 | 339 nM | 3.8 nM |  |
| O=C(N1CCCC[C@@H]1Cc1ccccc1)n1cnc(C(O)(c2ccc(F)cc2)c2ccc(F)cc2)n1 | 3400 nM | 0.075 min⁻¹ | 10 | 13800 nM |  |  |

More lines, now with the values ahead:

| IC50 ([1]; read-out: IC50) | Kinact [2] | pKa [3] | Ki [4] | IC50 ([1]; read-out: pIC50 (converted)) | Kinact [5] | SMILES |
| --- | --- | --- | --- | --- | --- | --- |
|  |  |  | 0.27 nM | < 1 nM | 0.058 min⁻¹ | C#CCO[C@@H]1CC[C@H](Cc2ccccc2)N(C(=O)n2ncc(C(O)(c3ccc(F)cc3)c3ccc(F)cc3)n2)C1 |
|  | 0.22 min⁻¹ | 9.3 | 10.4 nM | 3.02 nM |  | O=C(N1CCCC[C@@H]1Cc1ccccc1)n1ncc(C(O)(c2ccc(F)cc2)c2ccc(F)cc2)n1 |
|  |  |  | 0.23 nM | 2.51 nM |  | Cc1ccc(-c2cnc3nc(C(=O)CCCCCc4ccccc4)oc3c2)cc1 |
